Measured values published in ChEMBL document CHEMBL1240443, “A study of cytotoxicity of novel chlorokojic acid derivatives with their antimicrobial and antiviral activities” (Eur J Med Chem, 2010).
≈ marks a conversion by molar mass, not a printed value.

Assays:
Proteus mirabilis [1] = experiment: Antimicrobial activity against extended spectrum beta lactamase expressing Proteus mirabilis by spectrophotometry; format: functional
How it was run: (§1)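 Broth microdilution in Mueller–Hinton broth. Two-fold dilutions from 256 to 0.125 µg/mL. Inoculum 10^5 c.f.u./mL, diluted from a McFarland 0.5 culture. Incubated at 35 °C for 24 h and 48 h in a humid chamber, triplicate.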

Bacillus subtilis [2] = experiment: Antimicrobial activity against ceftriaxone-resistant Bacillus subtilis by spectrophotometry; format: functional; how it was run: as §1
Staphylococcus aureus = experiment: Antimicrobial activity against methicillin-resistant Staphylococcus aureus by spectrophotometry; format: functional; how it was run: as §1
[3] = Cytotoxicity against MDBK cells after 48 hrs; format: cell-based, Bos taurus; details: cattle
Human respirovirus 3 = experiment: Antiviral activity against parainfluenza-3 virus infected in Vero cells assessed as reduction of virus-induced cytopathic effect; format: functional
How it was run: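 Vero cells grown in EMEM with 10% fetal calf serum. Two-fold dilutions from 51.2 to 0.012 µg/mL, with PI-3 added at its TCID50-based titre, held 2 h at 37 °C in 5% CO2. CPE scored by microscope against untreated controls, giving the CPE-inhibitory concentration range.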

Klebsiella pneumoniae [4] = experiment: Antimicrobial activity against extended spectrum beta lactamase expressing Klebsiella pneumoniae by spectrophotometry; format: functional; how it was run: as §1
Acinetobacter baumannii [5] = experiment: Antimicrobial activity against cephalosporin-resistant Acinetobacter baumannii by spectrophotometry; format: functional; how it was run: as §1
Acinetobacter baumannii [6] = experiment: Antimicrobial activity against Acinetobacter baumannii RSKK 02026 by spectrophotometry; format: functional; how it was run: as §1
Pseudomonas aeruginosa [7] = experiment: Antimicrobial activity against trimethoprim-sulfamethoxazole and tazobactum-induced Pseudomonas aeruginosa by spectrophotometry; format: functional; how it was run: as §1
Candida parapsilosis = experiment: Antifungal activity against Candida parapsilosis ATCC 22019 by spectrophotometry; format: functional; details: Lodderomyces parapsilosis
How it was run: (§2)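 Yeast broth microdilution in RPMI-1640 with L-glutamine, buffered to pH 7 with MOPS. Inoculum 10^5 c.f.u./mL, prepared by the spectrophotometric method. Two-fold dilutions from 256 to 0.125 µg/mL. Incubated at 35 °C for 24 h and 48 h in a humid chamber, triplicate.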

Bacillus subtilis [8] = experiment: Antimicrobial activity against Bacillus subtilis ATCC 6633 by spectrophotometry; format: functional; how it was run: as §1
Pseudomonas aeruginosa [9] = experiment: microbe, parasite or virus in culture; details: ATCC 10145
Enterococcus faecalis [10] = experiment: Antimicrobial activity against cephalosporin-resistant Enterococcus faecalis by spectrophotometry; format: functional; how it was run: as §1
Escherichia coli [11] = experiment: Antimicrobial activity against Escherichia coli ATCC 35218 by spectrophotometry; format: functional; how it was run: as §1
Enterococcus faecalis [12] = experiment: Antimicrobial activity against Enterococcus faecalis ATCC 29212 by spectrophotometry; format: functional; how it was run: as §1
Escherichia coli [13] = experiment: Antimicrobial activity against extended spectrum beta lactamase expressing Escherichia coli by spectrophotometry; format: functional; how it was run: as §1
Klebsiella pneumoniae [14] = experiment: Antimicrobial activity against Klebsiella pneumoniae RSKK 574 by spectrophotometry; format: functional; how it was run: as §1
[15] = Cytotoxicity against african green monkey Vero cells after 48 hrs; format: cell-based; details: chlorocebus sabaeus
How it was run: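 Confluent cell monolayers exposed to two-fold (Log2) dilutions of each sample (51.2–0.012 µg/mL) in EMEM, 5% CO2, 37 °C, 48 h. Scored by light microscopy against untreated cultures; rows damaging all cells counted toxic. Maximum non-toxic concentration (MNTC, µg/mL) taken as highest concentration leaving cells unaffected. Vero grown in EMEM/10% fetal calf serum with streptomycin/penicillin.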

Proteus mirabilis [16] = experiment: Antimicrobial activity against Proteus mirabilis ATCC 7002 by spectrophotometry; format: functional; how it was run: as §1
Candida albicans = experiment: Antifungal activity against Candida albicans ATCC 10231 by spectrophotometry; format: functional; how it was run: as §2

Compound | MIC (Proteus mirabilis [1]) [µg/mL] | MIC (Bacillus subtilis [2]) [µg/mL] | MIC (Staphylococcus aureus) [µg/mL] | MNTC at 48 h [3] [µg/mL] | CPE-inhibitory concentration (Human respirovirus 3) [µg/mL] | MIC (Klebsiella pneumoniae [4]) [µg/mL] | MIC (Acinetobacter baumannii [5]) [µg/mL] | MIC (Acinetobacter baumannii [6]) [µg/mL] | MIC (Pseudomonas aeruginosa [7]) [µg/mL] | MIC (Candida parapsilosis) [µg/mL] | MIC (Bacillus subtilis [8]) [µg/mL] | MIC (Pseudomonas aeruginosa [9]) [µg/mL] | MIC (Enterococcus faecalis [10]) [µg/mL] | MIC (Escherichia coli [11]) [µg/mL] | MIC (Enterococcus faecalis [12]) [µg/mL] | MIC (Escherichia coli [13]) [µg/mL] | MIC (Klebsiella pneumoniae [14]) [µg/mL] | MNTC at 48 h [15] [µg/mL] | MIC (Proteus mirabilis [16]) [µg/mL] | MIC (Candida albicans) [µg/mL]
O=c1cc(CCl)oc(CN2CCN(C(c3ccccc3)c3ccc(Cl)cc3)CC2)c1O (centres undefined) | 64 (≈ 139 µM) | 2 (≈ 4.35 µM) | 64 (≈ 139 µM) | 0.4 | 0.1 | 64 (≈ 139 µM) | 16 (≈ 34.8 µM) | 4 (≈ 8.71 µM) | 16 (≈ 34.8 µM) | 8 (≈ 17.4 µM) | 1 (≈ 2.18 µM) | 2 (≈ 4.35 µM) | 32 (≈ 69.7 µM) | 4 (≈ 8.71 µM) | 16 (≈ 34.8 µM) | 64 (≈ 139 µM) | 4 (≈ 8.71 µM) | 0.4 | 8 (≈ 17.4 µM) | 4 (≈ 8.71 µM)
OC(Cn1cncn1)(Cn1cncn1)c1ccc(F)cc1F [FLUCONAZOLE] |  |  |  |  |  |  |  |  |  | 4 (≈ 13.1 µM) |  |  |  |  |  |  |  |  |  | 2 (≈ 6.53 µM)
CC(=O)N1CCN(c2ccc(OCC3COC(Cn4ccnc4)(c4ccc(Cl)cc4Cl)O3)cc2)CC1 (centres undefined) [KETOCONAZOLE] |  |  |  |  |  |  |  |  |  | 1 (≈ 1.88 µM) |  |  |  |  |  |  |  |  |  | 1 (≈ 1.88 µM)
CC(C)(C)OC(=O)N1CCN(Cc2oc(CCl)cc(=O)c2O)CC1 | 64 (≈ 178 µM) | 2 (≈ 5.57 µM) | 128 (≈ 357 µM) | 0.8 | 0.2 | 64 (≈ 178 µM) | 16 (≈ 44.6 µM) | 8 (≈ 22.3 µM) | 16 (≈ 44.6 µM) | 8 (≈ 22.3 µM) | 1 (≈ 2.79 µM) | 4 (≈ 11.1 µM) | 128 (≈ 357 µM) | 8 (≈ 22.3 µM) | 8 (≈ 22.3 µM) | 64 (≈ 178 µM) | 8 (≈ 22.3 µM) | 0.4 | 16 (≈ 44.6 µM) | 4 (≈ 11.1 µM)
O=c1cc(CCl)oc(CN2CCC(O)(c3ccc(Cl)c(C(F)(F)F)c3)CC2)c1O | 64 (≈ 142 µM) | 2 (≈ 4.42 µM) | 64 (≈ 142 µM) | 0.8 | 0.05 | 64 (≈ 142 µM) | 16 (≈ 35.4 µM) | 4 (≈ 8.84 µM) | 16 (≈ 35.4 µM) | 8 (≈ 17.7 µM) | 1 (≈ 2.21 µM) | 2 (≈ 4.42 µM) | 32 (≈ 70.8 µM) | 4 (≈ 8.84 µM) | 16 (≈ 35.4 µM) | 64 (≈ 142 µM) | 4 (≈ 8.84 µM) | 0.4 | 8 (≈ 17.7 µM) | 4 (≈ 8.84 µM)
CC(=O)C1(c2ccccc2)CCN(Cc2oc(CCl)cc(=O)c2O)CC1 | 64 (≈ 170 µM) | 2 (≈ 5.32 µM) | 128 (≈ 341 µM) | 0.4 |  | 64 (≈ 170 µM) | 16 (≈ 42.6 µM) | 4 (≈ 10.6 µM) | 16 (≈ 42.6 µM) | 8 (≈ 21.3 µM) | 1 (≈ 2.66 µM) | 4 (≈ 10.6 µM) | 128 (≈ 341 µM) | 8 (≈ 21.3 µM) | 64 (≈ 170 µM) | 64 (≈ 170 µM) | 8 (≈ 21.3 µM) | 0.4 | 16 (≈ 42.6 µM) | 4 (≈ 10.6 µM)
GENTAMICIN |  |  |  |  |  |  |  |  | 2 |  |  |  |  |  |  |  |  |  |  | 
